# An excerpt weighted towards active compounds, which were near 3.7% of everything screened.
# KCNQ1 act: potentiates or activates the human KCNQ1 potassium channel; 310,000 tested, 0.35% active; B-score at 10 µM; P51787; AID 2648; CHO-K1 KCNQ1, thallium flux FluxOR fluorescence; active compounds read high;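 active = fluorescence ratio B-score, a plate-corrected score, at least three library SD, with initial intensity B-score within 5 SD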
# Target sequence (P51787 whole entry, looked up): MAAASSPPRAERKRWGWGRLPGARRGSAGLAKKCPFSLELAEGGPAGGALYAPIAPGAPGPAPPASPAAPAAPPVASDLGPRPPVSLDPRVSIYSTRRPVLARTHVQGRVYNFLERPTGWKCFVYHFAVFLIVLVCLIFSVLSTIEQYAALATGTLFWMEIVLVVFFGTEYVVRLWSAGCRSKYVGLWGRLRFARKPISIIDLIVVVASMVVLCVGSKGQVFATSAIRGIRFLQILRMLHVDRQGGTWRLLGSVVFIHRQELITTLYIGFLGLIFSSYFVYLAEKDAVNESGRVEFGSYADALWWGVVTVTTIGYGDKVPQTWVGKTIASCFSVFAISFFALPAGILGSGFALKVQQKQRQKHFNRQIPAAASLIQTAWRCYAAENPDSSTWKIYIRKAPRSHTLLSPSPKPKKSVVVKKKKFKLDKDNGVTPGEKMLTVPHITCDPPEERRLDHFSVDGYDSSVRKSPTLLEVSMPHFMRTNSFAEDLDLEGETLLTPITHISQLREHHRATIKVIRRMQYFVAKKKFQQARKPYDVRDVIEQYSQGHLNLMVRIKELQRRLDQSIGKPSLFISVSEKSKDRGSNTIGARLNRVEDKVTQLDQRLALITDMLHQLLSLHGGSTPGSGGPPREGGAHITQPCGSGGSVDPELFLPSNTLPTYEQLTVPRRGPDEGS
#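 Medium – assay buffer, equal DMSO in all wells · Material – CHO-K1 cell line with stable KCNQ1 potassium channel expression · Signal – kinetic FluxOR thallium fluorescence, 10-s 1-Hz baseline, 110-s post-stimulus read · Compound – single concentration per compound, DMSO matched to controls · Schedule – 37 °C overnight plating, 90-min dark dye load, 20-min compound pretreatment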
# KCNQ1 block: inhibitors of human KCNQ1 potassium channel | P51787 | CHO-K1 KCNQ1, FluxOR thallium flux fluorescence; active compounds read high | B-score at 10 µM | 310,000 tested, 1.3% active;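 active = compounds whose thallium flux B-score, printed positive for inhibition, exceeds three library SD while starting fluorescence stays within three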;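 note: channel opened by potassium depolarization with thallium stimulus after 20 min compound exposure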
# KCNK9 block: inhibitors of human KCNK9 two-pore domain potassium channel; Q9NPC2; HEK293 KCNK9, FluxOR thallium flux fluorescence; active compounds read low; B-score at 10 µM; 310,000 tested, 1.2% active;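 active = ratio B-score over 3 SD below the library mean, with starting fluorescence within 5 SD of its mean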;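 note: negative B-score means less thallium flux so channel inhibition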
# hERG protect: hERG (human) protection from proarrhythmic block; 310,000 tested, 0.51% active; Q12809; CHO-hERG, FluxOR thallium flux, dofetilide IC70 present; AID 1511; activation (rescue from dofetilide block), less the hit threshold, % at 10 µM;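 active = activation above the mean of controls blocked by dofetilide plus 5 SD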;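 note: thallium influx through hERG after potassium depolarization seen as dye fluorescence rise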
# KCNK3 block: human KCNK3 channel inhibition, primary screen; CHO-KCNK3 thallium flux, FluxOR fluorescence; active compounds read low; B-score at 10 µM; 340,000 tested, 0.84% active; AID 602410;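 active = B-score under library mean minus 4 SD, starting fluorescence ratio at most library mean plus 5 SD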;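 note: more negative B-score means stronger inhibition of thallium flux through KCNK3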
# Kir21 inh: Kir2.1 (mouse) channel inhibition | P35561 | HEK293-Kir2.1, FluxOR thallium flux fluorescence; active compounds read low | B-score at 10 µM | 310,000 tested, 0.85% active;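 active = fluorescence ratio B-score at or below minus 3 SD of library scores, with starting-brightness B-score within 2 SD, cut at about -4.2 in these data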;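 note: channel flux triggered by added potassium and thallium sulfate stimulus; B-score of peak minus minimum fluorescence over baseline after thallium stimulus; more negative B-score means stronger Kir2.1 block with less thallium influx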
# KCNK9 inh conf: confirmation of human KCNK9 potassium channel inhibitors; shares compounds with KCNK9 block; HEK293 KCNK9 cells, FluxOR thallium flux fluorescence; inhibition, % at 10 µM; 4,900 tested, 43% active;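 active = thallium signal inhibited by more than 5 SD of the compound-free buffer control wells, on both duplicate plates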;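 note: 0% = assay buffer control wells without compound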
# Kir2-1 spec: mouse Kir2.1 off-target activity of KCNK9 modulators. inhibition, % at 10 µM. 4,900 tested, 4% active. AID 492993. shares compounds with KCNK9 block. Kir2.1 cells, FluxOR thallium flux fluorescence;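 active = thallium signal drop more than 5 SD beyond the mean of the no-compound control wells, seen in both duplicate plates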;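 note: signal is fluorescence rise after thallium addition divided by baseline fluorescence; plate controls were assay buffer only for no effect and full block by chlorpromazine control for full effect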
# HEK293 Tl ctr: non-induced cell nonspecific activity of KCNK9 modulators; shares compounds with KCNK9 block; non-induced KCNK9-HEK293, FluxOR thallium flux; inhibition, % at 10 µM; 4,900 tested, 40% active; AID 492997;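 active = thallium signal drop beyond 5 SD of the untreated control mean, on both duplicate plates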;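 note: plate controls were buffer only IC0 wells for no effect and SID17386958 at its maximal inhibitory level for full effect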
# Starred values were filed as active, the others as inactive; i = inactive; . = not tested or not shown; ! = repeats disagree.
SMILES,KCNQ1 act,KCNQ1 block,KCNK9 block,hERG protect,KCNK3 block,Kir21 inh,KCNK9 inh conf,Kir2-1 spec,HEK293 Tl ctr
CCCNC(=O)COC(=O)c1cc(-c2ccc(OC)cc2)nc2ccccc12,i,i,i,-5,i,0.1,.,.,.
CCc1ccc(NC(=O)COc2ccc(F)cc2C(=O)c2cnn(-c3ccccc3)c2)cc1,i,i,i,-10,i,-0.45,i,i,i
C=CCn1c(SCC(=O)NC(C)(C)C)nnc1-c1ccccc1O,i,i,i,-9,i,0.26,.,.,.
O=C(CC12CC3CC(CC(C3)C1)C2)NCC(=O)OCc1cc(=O)oc2ccc3ccccc3c12,i,i,-15*,-7,i,0.45,62%*,i,i
Cc1nc(NC(=O)c2ccccc2)sc1-c1csc(NCCc2ccccc2)n1,i,i,-8.7*,-7,i,1.4,32%*,i,i
CCC(C)n1c(SCC(=O)NC(=O)Nc2ccc3c(c2)OCCO3)nc2ccccc2c1=O (stereo not given),i,i,-15*,-2,-8.7*,0.1,50%*,i,30%*
CC1Cc2ccccc2N1C(=O)CNc1cccc(S(=O)(=O)N2CCCC2)c1 (stereo not given),i,i,i,-13,i,0.11,i,i,i
CN1CCN(C2=C(Cl)C(=O)C(c3cnc(N4CCCCC4)s3)=C(Cl)C2=O)CC1,i,16*,-17*,-48,i,-1.8,i,i,38%*
Cc1ccc(CSc2nc3ccccc3c(=O)[nH]2)cc1,i,i,-9*,-13,i,-1.9,i,i,29%*
CCOC(=O)CNC(=O)CN1CCCN(S(=O)(=O)c2ccc(Br)s2)CC1,.,.,.,.,i,.,.,.,.
CC(C)CN(C(=O)COC(=O)CCC(=O)c1ccc(Cl)cc1)c1c(N)n(Cc2ccccc2)c(=O)[nH]c1=O,i,i,i,-8,i,-0.81,.,.,.
CC(=O)C[C@@H](O)CC(=O)[C@@H]1OC(=O)CCCCCCCc2ccccc21,.,.,.,.,i,.,.,.,.
Cc1ccc2nc(NCC(=O)NN)nc(-c3ccccc3)c2c1,i,i,i,-5,i,1.4,i,i,i
CC1c2cc3c(cc2CCN1C(=O)c1ccc(Cl)cc1)OCCCO3 (stereo not given),i,i,-9.9*,-7,i,-0.05,56%*,i,29%*
CC(C)CC(c1nnnn1C(C)C)N1CCN(c2cccc(Cl)c2)CC1 (stereo not given),i,i,-9.9*,-5,i,0.51,44%*,i,40%*
Cc1ccccc1NCN1C(=O)C2CCC(C)(C1=O)C2(C)C (stereo not given),i,i,i,-7,i,-0.39,.,.,.
COc1cc(OC)cc(C(=O)N[C@H](C(=O)N2CCc3ccccc32)C(C)C)c1,i,i,-11*,-8,i,1.8,71%*,i,31%*
CSc1ncccc1C(=O)OCC(=O)NC(C)C,i,i,i,-6,i,1.2,.,.,.
CCN1C[C@@H]2[C@@H]3C(=O)N(C)C(=O)[C@@H]3[C@](C)(C1=O)N2C(=O)c1ccc(C)cc1,.,.,.,.,i,.,.,.,.
CC(C)NC(C(=O)Nc1cc(Cl)cc(Cl)c1)c1ccccc1 (stereo not given),i,i,-9.3*,-11,i,-0.83,34%*,i,25%*
Cc1ccc(NS(=O)(=O)c2cc(C(=O)NCCSc3ccc(C)cc3)ccc2C)cc1,i,i,i,-3,i,-0.29,i,i,i
CCOC(=O)CSc1nc(C)nc2c1sc1nc(C)c(C(C)=O)c(-c3ccc(OC)cc3)c12,i,i,-11*,-5,i,0,48%*,i,46%*
C=C(C)C(=O)Nc1cccc(C2=NOC3(C2)C[C@@H](C(N)=O)N(C(=O)CC(c2ccccc2)c2ccccc2)C3)c1 (stereo not given in full),i,i,i,-14,i,0.91,.,.,.
Cc1cccc(-c2noc(CN(C(=O)C(c3ccccc3)c3ccccc3)C(C)C)n2)c1,i,6*,-17*,-9,-12*,-0.55,54%*,i,i
CCOc1ccc(/C=N/NC(=O)c2cc(-c3cccn3C)n[nH]2)cc1,i,i,i,-4,i,-0.99,.,.,.
SMILES,KCNQ1 act,KCNQ1 block,KCNK9 block,hERG protect,KCNK3 block,Kir21 inh,KCNK9 inh conf,Kir2-1 spec,HEK293 Tl ctr
Cn1cccc1/C=N/N1CCN(Cc2cccc3ccccc23)CC1,i,i,i,-7,i,-0.28,i,i,i
COc1c(N2C[C@@H]3CCCN[C@@H]3C2)c(F)cc2c(=O)c(C(=O)O)cn(C3CC3)c12,.,.,i,.,i,-0.08,.,.,.
CCOC(=O)COc1nc(-c2ccccc2)cc(-c2ccco2)c1C#N,i,i,-8.2*,-5,i,0.63,49%*,i,34%*
CC(=O)Nc1ccc(CN2CCCC(C(=O)c3cccc(C(F)(F)F)c3)C2)cc1 (stereo not given),i,i,i,-11,i,-0.88,.,.,.
CC(C)Oc1ccc(CNC(=O)c2ccc3c(c2)N(C)CCS3)cc1,i,i,i,-15,i,1.5,i,i,i
Cc1cc(Cl)ccc1OC(C)C(=O)NCCCn1ccnc1 (stereo not given),i,i,i,-21,i,-3.9,.,.,.
O=C(C[n+]1cc(-c2ccccc2)n2c1CCCCC2)c1ccc(Cl)cc1,i,i,i,-9,i,0.74,.,.,.
CN(c1ccc(C(=O)NCCSCc2ccccc2)cc1)S(=O)(=O)c1ccccc1,i,i,i,-5,i,0.21,i,i,i
CCOC(=O)N1CCC(NC(=O)C2CCN(C(=O)c3cc4sccc4n3CC)CC2)CC1,i,i,i,-9,i,-0.54,.,.,.
CCOC(=O)C1CCN(c2ncnc3c2[nH]c2cccc(OC)c23)CC1,i,i,i,-9,i,2.4,.,.,.
c1cnc2ccc(C(c3nnnn3C3CCCC3)N3CCN(c4nc5ccccc5s4)CC3)cc2c1 (stereo not given),i,i,-9.2*,-8,-9.1*,0.33,i,i,40%*
CCCCNc1ccc2c(c1)C1CC2CCN1C(=O)OCc1ccccc1 (stereo not given),.,.,.,.,i,.,.,.,.
Cc1ccc(-c2cc(C(=O)Nc3nn[nH]n3)c3ccccc3n2)cc1,i,i,i,-4,i,-1.7,.,.,.
O=C(OCc1nnc(-c2ccccc2)o1)C12CC3CC(CC(Br)(C3)C1)C2,i,i,i,-14,i,-1.2,i,i,i

# Compound activity (PubChem)
